{"source": "ChEMBL document CHEMBL3526062", "about": "“Role of human UDP-glucuronosyltransferases in the biotransformation of the triazoloacridinone and imidazoacridinone antitumor agents C-1305 and C-1311: highly selective substrates for UGT1A10” (Drug Metab Dispos, 2012)", "molecules": {"B1": {"name": "UDP-glucuronosyltransferase 1A7 (Homo sapiens) (protein)", "chain": "MARAGWTGLLPLYVCLLLTCGFAKAGKLLVVPMDGSHWFTMQSVVEKLILRGHEVVVVMPEVSWQLGRSLNCTVKTYSTSYTLEDQDREFMVFADARWTAPLRSAFSLLTSSSNGIFDLFFSNCRSLFNDRKLVEYLKESCFDAVFLDPFDACGLIVAKYFSLPSVVFARGIFCHYLEEGAQCPAPLSYVPRLLLGFSDAMTFKERVWNHIMHLEEHLFCPYFFKNVLEIASEILQTPVTAYDLYSHTSIWLLRTDFVLEYPKPVMPNMIFIGGINCHQGKPVPMEFEAYINASGEHGIVVFSLGSMVSEIPEKKAMAIADALGKIPQTVLWRYTGTRPSNLANNTILVKWLPQNDLLGHPMTRAFITHAGSHGVYESICNGVPMVMMPLFGDQMDNAKRMETKGAGVTLNVLEMTSEDLENALKAVINDKSYKENIMRLSSLHKDRPVEPLDLAVFWVEFVMRHKGAPHLRPAAHDLTWYQYHSLDVIGFLLAVVLTVAFITFKCCAYGYRKCLGKKGRVKKAHKSKTH"}, "B2": {"name": "UDP-glucuronosyltransferase 1A9 (Homo sapiens) (protein)", "chain": "MACTGWTSPLPLCVCLLLTCGFAEAGKLLVVPMDGSHWFTMRSVVEKLILRGHEVVVVMPEVSWQLGRSLNCTVKTYSTSYTLEDLDREFKAFAHAQWKAQVRSIYSLLMGSYNDIFDLFFSNCRSLFKDKKLVEYLKESSFDAVFLDPFDNCGLIVAKYFSLPSVVFARGILCHYLEEGAQCPAPLSYVPRILLGFSDAMTFKERVRNHIMHLEEHLLCHRFFKNALEIASEILQTPVTEYDLYSHTSIWLLRTDFVLDYPKPVMPNMIFIGGINCHQGKPLPMEFEAYINASGEHGIVVFSLGSMVSEIPEKKAMAIADALGKIPQTVLWRYTGTRPSNLANNTILVKWLPQNDLLGHPMTRAFITHAGSHGVYESICNGVPMVMMPLFGDQMDNAKRMETKGAGVTLNVLEMTSEDLENALKAVINDKSYKENIMRLSSLHKDRPVEPLDLAVFWVEFVMRHKGAPHLRPAAHDLTWYQYHSLDVIGFLLAVVLTVAFITFKCCAYGYRKCLGKKGRVKKAHKSKTH"}, "B3": {"name": "UDP-glucuronosyltransferase 1A10 (Homo sapiens) (protein)", "chain": "MARAGWTSPVPLCVCLLLTCGFAEAGKLLVVPMDGSHWFTMQSVVEKLILRGHEVVVVMPEVSWQLERSLNCTVKTYSTSYTLEDQNREFMVFAHAQWKAQAQSIFSLLMSSSSGFLDLFFSHCRSLFNDRKLVEYLKESSFDAVFLDPFDTCGLIVAKYFSLPSVVFTRGIFCHHLEEGAQCPAPLSYVPNDLLGFSDAMTFKERVWNHIVHLEDHLFCQYLFRNALEIASEILQTPVTAYDLYSHTSIWLLRTDFVLDYPKPVMPNMIFIGGINCHQGKPLPMEFEAYINASGEHGIVVFSLGSMVSEIPEKKAMAIADALGKIPQTVLWRYTGTRPSNLANNTILVKWLPQNDLLGHPMTRAFITHAGSHGVYESICNGVPMVMMPLFGDQMDNAKRMETKGAGVTLNVLEMTSEDLENALKAVINDKSYKENIMRLSSLHKDRPVEPLDLAVFWVEFVMRHKGAPHLRPAAHDLTWYQYHSLDVIGFLLAVVLTVAFITFKCCAYGYRKCLGKKGRVKKAHKSKTH"}, "B4": {"name": "UDP-glucuronosyltransferase 1A1 (Homo sapiens) (protein)", "chain": "MAVESQGGRPLVLGLLLCVLGPVVSHAGKILLIPVDGSHWLSMLGAIQQLQQRGHEIVVLAPDASLYIRDGAFYTLKTYPVPFQREDVKESFVSLGHNVFENDSFLQRVIKTYKKIKKDSAMLLSGCSHLLHNKELMASLAESSFDVMLTDPFLPCSPIVAQYLSLPTVFFLHALPCSLEFEATQCPNPFSYVPRPLSSHSDHMTFLQRVKNMLIAFSQNFLCDVVYSPYATLASEFLQREVTVQDLLSSASVWLFRSDFVKDYPRPIMPNMVFVGGINCLHQNPLSQEFEAYINASGEHGIVVFSLGSMVSEIPEKKAMAIADALGKIPQTVLWRYTGTRPSNLANNTILVKWLPQNDLLGHPMTRAFITHAGSHGVYESICNGVPMVMMPLFGDQMDNAKRMETKGAGVTLNVLEMTSEDLENALKAVINDKSYKENIMRLSSLHKDRPVEPLDLAVFWVEFVMRHKGAPHLRPAAHDLTWYQYHSLDVIGFLLAVVLTVAFITFKCCAYGYRKCLGKKGRVKKAHKSKTH"}}, "type_in_all_cases": "ADME", "key": {"[1]": {"system": "CCN(CC)CCNc1ccc2ncn3c4ccc(O)cc4c(=O)c1c23", "test": "(§1) Activity of human recombinant UGT1A10 V92A mutant expressed in baculovirus-infected Sf9 cells assessed as enzyme-mediated glucuronidation after 60 mins by Michaelis-Menten equation in presence of 3 mM UDP-GlcUA", "summary_of_the_method": "(§2)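 Membrane fractions (5 μg) holding wild-type or point-mutant UGT1A10 incubated with increasing substrate concentrations and 3 mM UDP-GlcUA, 60 min, 37°C; products by HPLC. Kinetic constants from curve fits of three determinations; Km in μM, Vmax in nmol/mg protein/min.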"}, "[2]": {"system": "CN(C)CCCNc1ccc2nnn3c4ccc(O)cc4c(=O)c1c23", "test": "as §1", "summary_of_the_method": "as §2"}, "[3]": {"system": "CCN(CC)CCNc1ccc2ncn3c4ccc(O)cc4c(=O)c1c23", "test": "(§3) Activity of human recombinant UGT1A10 D396A mutant expressed in baculovirus-infected Sf9 cells assessed as enzyme-mediated glucuronidation after 60 mins by Michaelis-Menten equation in presence of 3 mM UDP-GlcUA", "summary_of_the_method": "as §2"}, "[4]": {"system": "CN(C)CCCNc1ccc2nnn3c4ccc(O)cc4c(=O)c1c23", "test": "as §3", "summary_of_the_method": "as §2"}, "[5]": {"substrate": "CN(C)CCCNc1ccc2nnn3c4ccc(O)cc4c(=O)c1c23", "test": "Activity of human recombinant UGT1A7 expressed in baculovirus-infected Sf9 cells assessed as enzyme-mediated glucuronidation after 60 mins by Michaelis-Menten equation in presence of 3 mM UDP-GlcUA"}, "[6]": {"substrate": "CCN(CC)CCNc1ccc2ncn3c4ccc(O)cc4c(=O)c1c23", "test": "(§4) Activity of human recombinant UGT1A9 expressed in baculovirus-infected Sf9 cells assessed as enzyme-mediated glucuronidation after 60 mins by Michaelis-Menten equation in presence of 3 mM UDP-GlcUA", "summary_of_the_method": "(§5)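 Recombinant UGT membrane protein (5 μg; His-tagged UGT1A levels normalized by anti-His Western blot) or single-donor microsomes (20 μg) incubated with substrate 5–1000 μM and 3 mM UDP-GlcUA in […] pH 7.4, 5 mM MgCl2, 5 mM saccharolactone, 2% DMSO, 60 min, 37°C. Ethanol stop, centrifuged, HPLC-UV. Initial velocities fitted to Michaelis-Menten, Hill or substrate-inhibition models; three determinations.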"}, "[7]": {"substrate": "CN(C)CCCNc1ccc2nnn3c4ccc(O)cc4c(=O)c1c23", "test": "as §4", "summary_of_the_method": "as §5"}, "[8]": {"substrate": "CCN(CC)CCNc1ccc2ncn3c4ccc(O)cc4c(=O)c1c23", "test": "(§6) Activity of human recombinant UGT1A10 expressed in baculovirus-infected Sf9 cells assessed as enzyme-mediated glucuronidation after 60 mins by Michaelis-Menten equation in presence of 3 mM UDP-GlcUA", "summary_of_the_method": "as §5"}, "[9]": {"substrate": "CN(C)CCCNc1ccc2nnn3c4ccc(O)cc4c(=O)c1c23", "test": "as §6", "summary_of_the_method": "as §5"}, "[10]": {"substrate": "CCN(CC)CCNc1ccc2ncn3c4ccc(O)cc4c(=O)c1c23", "test": "(§7) Activity of human recombinant UGT1A1 expressed in baculovirus-infected Sf9 cells assessed as enzyme-mediated glucuronidation after 60 mins by Michaelis-Menten equation in presence of 3 mM UDP-GlcUA", "summary_of_the_method": "as §5"}, "[11]": {"substrate": "CN(C)CCCNc1ccc2nnn3c4ccc(O)cc4c(=O)c1c23", "test": "as §7", "summary_of_the_method": "as §5"}}}
{"molecule": "UDP-glucuronosyltransferase 1A10 (Homo sapiens; V92A)", "values": [{"measurement": "Km", "setting": "[1]", "value": 40.7, "unit": "µM"}, {"measurement": "Vmax", "setting": "[1]", "value": 0.00025, "unit": "µmol/min"}, {"measurement": "Km", "setting": "[2]", "value": 64.7, "unit": "µM"}, {"measurement": "Vmax", "setting": "[2]", "value": 0.00073, "unit": "µmol/min"}]}
{"molecule": "UDP-glucuronosyltransferase 1A10 (Homo sapiens; D396A)", "values": [{"measurement": "Km", "setting": "[3]", "value": 75.4, "unit": "µM"}, {"measurement": "Vmax", "setting": "[3]", "value": 0.00078, "unit": "µmol/min"}, {"measurement": "Km", "setting": "[4]", "value": 47.6, "unit": "µM"}, {"measurement": "Vmax", "setting": "[4]", "value": 0.00199, "unit": "µmol/min"}]}
{"molecule": "B1", "values": [{"measurement": "Km", "setting": "[5]", "value": 29.3, "unit": "µM"}, {"measurement": "Vmax", "setting": "[5]", "value": 0.000306, "unit": "µmol/min"}]}
{"molecule": "B2", "values": [{"measurement": "Km", "setting": "[6]", "value": 63.3, "unit": "µM"}, {"measurement": "Vmax", "setting": "[6]", "value": 0.000206, "unit": "µmol/min"}, {"measurement": "Km", "setting": "[7]", "value": 54.6, "unit": "µM"}, {"measurement": "Vmax", "setting": "[7]", "value": 0.000201, "unit": "µmol/min"}]}
{"molecule": "B3", "values": [{"measurement": "Km", "setting": "[8]", "value": 70.6, "unit": "µM"}, {"measurement": "Vmax", "setting": "[8]", "value": 0.000624, "unit": "µmol/min"}, {"measurement": "Km", "setting": "[9]", "value": 94.1, "unit": "µM"}, {"measurement": "Vmax", "setting": "[9]", "value": 0.00256, "unit": "µmol/min"}]}
{"molecule": "B4", "values": [{"measurement": "Km", "setting": "[10]", "value": 28.9, "unit": "µM"}, {"measurement": "Vmax", "setting": "[10]", "value": 0.000115, "unit": "µmol/min"}, {"measurement": "Km", "setting": "[11]", "value": 149, "unit": "µM"}, {"measurement": "Vmax", "setting": "[11]", "value": 0.000262, "unit": "µmol/min"}]}
